Measurements: ChEMBL document CHEMBL3352174, “Identification of a New RXRα Antagonist Targeting the Coregulator-Binding Site” (ACS Med Chem Lett, 2014)
Substitutions are numbered along the chain they refer to. Calls of active or inactive are those of the source. The calls are words filed in the database; no cut-off is given here.

What was measured:
[1] = biological target: T1, Retinoic acid receptor RXR-alpha (Homo sapiens) (UniProt P19793); assay: Antagonist activity against RXRalpha in human HepG2 cells assessed as inhibition of AKT phosphorylation at 5 and 10 uM after 24 hrs by Western blotting method; type: cell-based
T1 sequence (whole entry): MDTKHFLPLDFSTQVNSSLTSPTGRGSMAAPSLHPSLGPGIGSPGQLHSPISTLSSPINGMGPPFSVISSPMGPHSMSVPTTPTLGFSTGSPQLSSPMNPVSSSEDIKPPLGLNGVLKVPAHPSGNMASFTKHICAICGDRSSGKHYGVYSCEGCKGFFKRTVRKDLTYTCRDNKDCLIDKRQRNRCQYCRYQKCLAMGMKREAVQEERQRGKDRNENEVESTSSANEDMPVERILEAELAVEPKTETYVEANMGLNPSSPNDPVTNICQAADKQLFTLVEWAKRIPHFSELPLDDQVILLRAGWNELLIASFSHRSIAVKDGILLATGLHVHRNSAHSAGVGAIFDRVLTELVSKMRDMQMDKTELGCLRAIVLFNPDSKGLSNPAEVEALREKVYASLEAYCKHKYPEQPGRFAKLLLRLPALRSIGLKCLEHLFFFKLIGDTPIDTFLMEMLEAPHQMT
Procedure, shortened: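 A549 or HepG2 cells were exposed to compound for 24 h, then with or without TNFα (20 ng/mL) for 30 min more. Lysates were immunoblotted for AKT activation. One of three to five similar experiments shown.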

[2] = biological target: T1, Retinoic acid receptor RXR-alpha (Homo sapiens); assay: Antagonist activity against RXRalpha in human colon cancer cells assessed as inhibition of AKT phosphorylation at 5 and 10 uM after 24 hrs by Western blotting method; type: cell-based; conditions: Cancer cell lines
HepG2 = assay: Induction of apoptosis in TNFalpha-stimulated human HepG2 cells assessed as PARP cleavage at 5 and 10 uM pre-treated for 24 hrs before TNFalpha addition by immunoblotting method; type: functional, cell-based
Procedure, shortened: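 A549 or HepG2 cells were treated with compound for 24 h, with or without subsequent TNFα (20 ng/mL) for 30 min. Lysates were immunoblotted for PARP cleavage as the apoptosis marker. One of three to five similar experiments shown.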

[3] = biological target: T2, Estrogen receptor (Homo sapiens) (UniProt P03372); assay: Antagonist activity against estrogen receptor ligand binding domain (unknown origin) expressed in human MCF7 cells assessed as inhibition of propyl pyrazole-induced receptor transactivation at 10 uM after 18 hrs by luciferase reporter gene based mammalian one-hybrid assay; type: cell-based
T2 sequence (whole entry): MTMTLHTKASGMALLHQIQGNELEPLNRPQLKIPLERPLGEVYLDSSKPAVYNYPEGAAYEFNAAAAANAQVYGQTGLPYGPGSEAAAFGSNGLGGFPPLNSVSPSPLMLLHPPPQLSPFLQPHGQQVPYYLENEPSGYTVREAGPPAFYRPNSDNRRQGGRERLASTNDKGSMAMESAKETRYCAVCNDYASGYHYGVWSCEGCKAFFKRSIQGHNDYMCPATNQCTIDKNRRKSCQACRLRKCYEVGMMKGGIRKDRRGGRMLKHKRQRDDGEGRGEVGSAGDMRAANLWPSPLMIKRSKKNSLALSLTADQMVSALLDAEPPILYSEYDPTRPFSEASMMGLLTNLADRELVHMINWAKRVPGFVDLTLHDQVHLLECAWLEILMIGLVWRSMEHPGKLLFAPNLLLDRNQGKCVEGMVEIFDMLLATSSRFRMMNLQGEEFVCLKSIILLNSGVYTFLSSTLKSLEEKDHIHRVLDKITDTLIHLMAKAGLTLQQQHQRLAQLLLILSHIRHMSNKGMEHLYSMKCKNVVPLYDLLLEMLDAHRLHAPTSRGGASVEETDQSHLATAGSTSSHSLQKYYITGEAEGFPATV
Procedure, shortened: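 MCF-7 cells co-transfected with pG5-Luc and the pBind-LBD fusion: Nur77, RARγ or ER. Agonists were all-trans-RA 10⁻⁷ M for RARγ and Nur77, and propyl pyrazole triol 10 μM for ER. Compound at 10 μM for 18 h. Dual-luciferase read-out normalized to Renilla. Mean ± SD.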

[4] = biological target: Retinoic acid receptor RXR-alpha/oxysterols receptor LXR-alpha (Homo sapiens) (UniProt P19793+Q13133); assay: Antagonist activity against RXRalpha/LXRalpha ligand binding domain (unknown origin) expressed in human HEK293T cells assessed as inhibition of 9-cis-RA/T09-induced receptor transactivation at 2 and 10 uM after 18 hrs by luciferase reporter gene based mammalian one-hybrid assay; type: cell-based; conditions: HEK-293T
[5] = tested on: T3, Retinoic acid receptor RXR-alpha (Homo sapiens), P19793 [V298S]; assay: Antagonist activity against RXRalpha V298S mutant (unknown origin) expressed in human HEK293T cells assessed as inhibition of 9-cis-RA-induced receptor transactivation at 1 to 10 uM after 18 hrs by luciferase reporter gene based mammalian one-hybrid assay; type: cell-based; conditions: HEK-293T
T3 sequence (whole entry): T1 sequence (whole entry) with V298S
Procedure, shortened: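 HEK-293T cells co-transfected with pG5-Luc and an RXRα mutant vector (V298S as pBind fusion; A272W, C432W LBP mutants). […] Luciferase read-out. Mean ± SD.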

[6] = biological target: Retinoic acid receptor gamma (Homo sapiens) (UniProt P13631); assay: Antagonist activity against RARgamma ligand binding domain (unknown origin) expressed in human MCF7 cells assessed as inhibition of ATRA-induced receptor transactivation at 10 uM after 18 hrs by luciferase reporter gene based mammalian one-hybrid assay
Sequence of Retinoic acid receptor gamma (Homo sapiens) (P13631 whole entry, looked up, the tested form may be a part): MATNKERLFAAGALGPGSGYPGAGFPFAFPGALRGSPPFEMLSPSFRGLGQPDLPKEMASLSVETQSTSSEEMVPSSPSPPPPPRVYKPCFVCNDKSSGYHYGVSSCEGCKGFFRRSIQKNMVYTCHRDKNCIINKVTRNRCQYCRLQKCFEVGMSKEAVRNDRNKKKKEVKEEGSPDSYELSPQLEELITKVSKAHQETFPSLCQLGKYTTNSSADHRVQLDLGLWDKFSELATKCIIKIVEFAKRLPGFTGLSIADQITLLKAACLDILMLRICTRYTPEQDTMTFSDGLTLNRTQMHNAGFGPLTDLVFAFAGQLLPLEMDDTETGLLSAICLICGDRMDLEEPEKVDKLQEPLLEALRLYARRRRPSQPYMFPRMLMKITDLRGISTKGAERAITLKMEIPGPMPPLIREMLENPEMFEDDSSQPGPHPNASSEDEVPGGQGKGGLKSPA

inhibition [1]: Dose-dependent effect
inhibition [2]: Active
inhibition [3]: inactive
inhibition [4]: inactive
inhibition [5]: inactive
inhibition [6]: Active
Compound: Cc1cc(=O)oc2c(/C=N/NC(=O)CSc3nc4ccccc4s3)c(O)ccc12
Activity (HepG2): Active
